Assay results collected from several papers.
Lines come from different studies, so protocols differ.
Target: Casein kinase I isoform gamma-3 (CSNK1G3, Homo sapiens, UniProt Q9Y6M4)

| Compound | observed | mode | technique | tested at | quantity | value |
| --- | --- | --- | --- | --- | --- | --- |
| COc1ncccc1-c1cnn2ccc(N3CCN(C(=O)OC(C)C)CC3)nc12 | binding |  | competition with immobilised ligand | 1 µM | remaining binding | 92% |
| Cn1cncc1[C@@](O)(COc1ccc(C#N)cc1-c1ccc(OC(F)(F)F)cc1)c1ccc(C#N)cc1 | cell-free assay |  | competition with immobilised ligand | 1 µM | remaining binding | 100% |
| COc1cc(Nc2ncc(F)c(Nc3ccc4c(n3)NC(=O)C(C)(C)O4)n2)cc(OC)c1OC | binding |  | competition with immobilised ligand | 10 µM | inhibition | 0% |
| N#CC1(c2ccccn2)CCN(Cc2cc(C(=O)O)c(=O)n3ccccc23)CC1 | cell-free assay |  | competition with immobilised ligand | 1 µM | remaining binding | 93% |
| Cn1cc(-c2cccc(N3CCc4c(sc5c4CC(C)(C)C5)C3=O)c2CO)cc(Nc2ccncn2)c1=O | enzyme activity | inhibitor |  | 1 µM | inhibition | -1% |
| O=c1[nH]c2ccccc2n1C1CCN(Cc2ccc(-c3[nH]c4cc5ncnc5cc4nc3-c3ccccc3)cc2)CC1 | cell-free assay |  |  | 0.5 µM | remaining signal | 96.5% |
| Cc1nn(C)cc1-c1nc2c(N3CCN(Cc4ccc(Cl)cc4)CC3)c(Cl)cnc2[nH]1 | binding |  | competition with immobilised ligand | 1 µM | remaining binding | 100% |
| Cn1cc(-c2cc(F)cc(N3CCn4c(cc5c4CCCC5)C3=O)c2CO)cc(Nc2ccc(N3CCN(C4COC4)CC3)cn2)c1=O | enzyme activity | inhibitor |  | 0.1 µM | inhibition | 7% |
| CC(C)(C)c1cc(C=C(C#N)C#N)cc(Br)c1O | enzyme activity | inhibitor |  | 0.5 µM | remaining activity | 85.8% |
